Activity calls are given as the source filed them.
Key:
[1] = Neurotoxicity in Sprague-Dawley rat at 100 mg/kg, ip measured after 0.25 hrs by rotarod test; type: toxicity, organism-based; conditions: in vivo
Procedure, shortened: (§1)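 Rat neurotoxicity after i.p. or p.o. dosing was scored as animals impaired / animals tested at each time point. For p.o. dosing, TD50 was obtained by probit analysis.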

[2] = tested on: Mus musculus; assay: Anticonvulsant activity in CF-1 mouse model of maximal electroshock-induced seizure assessed as suppression of tonic hind limb extension at 100 mg/kg, ip measured at 0.25 hrs post dose; type: functional, organism-based
Procedure, shortened: (§2)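 Mice dosed i.p. and given maximal electroshock at 50 mA. Read-out is protection, reported as number protected / number tested at 0.25, 0.5, 1 and 4 h after dosing.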

[3] = tested on: Mus musculus; assay: Anticonvulsant activity in CF-1 mouse assessed as protection against 44 mA current-induced seizure at 120 mg/kg, ip after 15 mins by 6 Hz psychomotor test; type: functional, organism-based
Procedure, shortened: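 Mice dosed i.p. (30, 100, 300 mg/kg; one line at 120 mg/kg read at 15 min). Corneal stimulation at 6 Hz, 44 mA for 3 s from a constant-current device induces a psychomotor seizure with stunned posture, forelimb automatisms, clonus, vibrissae twitching and Straub tail. Scored as number of animals protected / number tested (4 per group) at 0.5 and 2 h.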

[4] = Neurotoxicity in CF-1 mouse at 220 mg/kg, ip measured after 1 hr by rotarod test; type: toxicity, organism-based; conditions: in vivo
Procedure, shortened: (§3)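 Mice dosed i.p. were placed on a 1 in. knurled rod turning at 6 rpm. Toxicity was scored as failure to keep balance for at least 1 min, i.e. falling off three or more times. Results are reported as animals showing toxicity / animals tested at each time point.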

[5] = tested on: Rattus norvegicus; assay: Anticonvulsant activity in hippocampal kindling Sprague-Dawley rat model assessed as after discharge time at 50 mg/kg, ip administered as single dose measured immediately; type: functional
Procedure, shortened: (§4)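 Rats implanted with a hippocampal electrode and kindled with suprathreshold trains (200 µA, 10 s, 50 Hz) every 30 min for 6 h on alternate days until fully kindled. One week later they received a single i.p. dose. Seizure score (Racine scale) and afterdischarge duration were recorded at 0–135 min and compared with the control stimulus given 15 min before dosing; each animal served as its own control. Values are mean ± SEM.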

[6] = tested on: Astrocyte; assay: Cytotoxicity against mouse astrocytes at 10 to 200 uM after 24 hrs by MTT assay; type: cell-based
Procedure, shortened: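 Mouse astrocyte line (CRL-2541) grown in DMEM with 10% FBS at 37 °C, 5% CO2. Seeded at 1×10^4 per well in 1% FBS medium, treated with 10–200 µM for 24 h against vehicle controls. MTT reagent added for 4 h at 37 °C, crystals dissolved, absorbance read at 570 nm.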

[7] = Protection index, ratio of TD50 for neurotoxicity in ip dosed CF-1 mouse to ED50 for anticonvulsant activity in CF-1 mouse model of maximal electroshock-induced seizure; type: toxicity, organism-based; conditions: in vivo, read-out: Ratio TD50/ED50
[8] = Neurotoxicity in Sprague-Dawley rat at 300 mg/kg, ip measured after 4 hrs by rotarod test; type: toxicity, organism-based; conditions: in vivo; procedure, shortened: as §1
[9] = Neurotoxicity in Sprague-Dawley rat at 30 mg/kg, ip measured after 4 hrs by rotarod test; type: toxicity, organism-based; conditions: in vivo; procedure, shortened: as §1
[10] = tested on: Rattus norvegicus; assay: Anticonvulsant activity in hippocampal kindling Sprague-Dawley rat model assessed as after discharge time at 100 mg/kg, ip administered as single dose measured after 105 mins; type: functional; procedure, shortened: as §4
[11] = Neurotoxicity in ip dosed CF-1 mouse by rotarod test; type: toxicity, organism-based; conditions: in vivo; procedure, shortened: as §3
[12] = Neurotoxicity in CF-1 mouse at 220 mg/kg, ip measured after 4 hrs by rotarod test; type: toxicity, organism-based; conditions: in vivo; procedure, shortened: as §3
[13] = tested on: Rattus norvegicus; assay: Anticonvulsant activity in po dosed Sprague-Dawley rat model of maximal electroshock-induced seizure assessed as time required for suppression of tonic hind limb extension; type: functional
Procedure, shortened: (§5)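 Rats dosed p.o. and tested by MES at 150 mA. ED50 derived by probit analysis from quantitative dose groups, run at the time of peak effect (hours).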

[14] = tested on: Rattus norvegicus; assay: Anticonvulsant activity in hippocampal kindling Sprague-Dawley rat model assessed as after discharge time at 100 mg/kg, ip administered as single dose measured after 45 mins; type: functional; procedure, shortened: as §4
[15] = Neurotoxicity in Sprague-Dawley rat at 300 mg/kg, ip measured after 2 hrs by rotarod test; type: toxicity, organism-based; conditions: in vivo; procedure, shortened: as §1
[16] = tested on: Rattus norvegicus; assay: Anticonvulsant activity in hippocampal kindling Sprague-Dawley rat model assessed as decrease of seizure score at 100 mg/kg, ip administered as single dose measured up to 135 mins; type: functional, organism-based; procedure, shortened: as §4
[17] = Neurotoxicity in Sprague-Dawley rat at 50 mg/kg, ip administered as single dose measured after 0.25 hrs by rotarod test; type: toxicity, organism-based; conditions: in vivo; procedure, shortened: as §1
[18] = tested on: Mus musculus; assay: Anticonvulsant activity in CF-1 mouse model of maximal electroshock-induced seizure assessed as suppression of tonic hind limb extension at 110 mg/kg, ip measured at 0.5 hrs post dose; type: functional, organism-based; procedure, shortened: as §2
[19] = tested on: Rattus norvegicus; assay: Anticonvulsant activity in po dosed Sprague-Dawley rat model of maximal electroshock-induced seizure assessed as suppression of tonic hind limb extension; type: functional; procedure, shortened: as §5
[20] = tested on: Mus musculus; assay: Anticonvulsant activity in CF-1 mouse model of maximal electroshock-induced seizure assessed as suppression of tonic hind limb extension at 110 mg/kg, ip measured at 1 hr post dose; type: functional, organism-based; procedure, shortened: as §2
[21] = tested on: Rattus norvegicus; assay: Anticonvulsant activity in hippocampal kindling Sprague-Dawley rat model assessed as after discharge time at 100 mg/kg, ip administered as single dose measured after 135 mins; type: functional; procedure, shortened: as §4
[22] = Neurotoxicity in Sprague-Dawley rat at 100 mg/kg, ip measured after 2 hrs by rotarod test; type: toxicity, organism-based; conditions: in vivo, 2 h; procedure, shortened: as §1
[23] = tested on: Rattus norvegicus; assay: Anticonvulsant activity in hippocampal kindling Sprague-Dawley rat model assessed as after discharge time at 50 mg/kg, ip administered as single dose measured after 75 mins; type: functional; procedure, shortened: as §4
[24] = Neurotoxicity in Sprague-Dawley rat at 300 mg/kg, ip measured after 0.25 hrs by rotarod test; type: toxicity, organism-based; conditions: in vivo; procedure, shortened: as §1
[25] = tested on: Rattus norvegicus; assay: Anticonvulsant activity in hippocampal kindling Sprague-Dawley rat model assessed as after discharge time at 50 mg/kg, ip administered as single dose measured after 45 mins; type: functional; procedure, shortened: as §4
[26] = Neurotoxicity in CF-1 mouse at 100 mg/kg, ip measured after 0.25 hrs by rotarod test; type: toxicity, organism-based; conditions: in vivo; procedure, shortened: as §3
[27] = tested on: Astrocyte; assay: Cytotoxicity against human astrocytes at 10 to 200 uM after 24 hrs by MTT assay; type: cell-based
Procedure, shortened: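 Human astrocytes derived from iPSCs via neural stem cells (7 days neural induction, then 17 days in astrocyte growth medium; GFAP-confirmed). Cells seeded at 1×10^4 per well in 1% FBS medium the day before, then exposed to 10–200 µM for 24 h with vehicle controls. MTT added for 4 h at 37 °C, formazan dissolved, OD read at 570 nm.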

[28] = Neurotoxicity in po dosed Sprague-Dawley rat by rotarod test; type: toxicity, organism-based; conditions: in vivo; procedure, shortened: as §1
[29] = tested on: Rattus norvegicus; assay: Anticonvulsant activity in hippocampal kindling Sprague-Dawley rat model assessed as after discharge time at 50 mg/kg, ip administered as single dose measured after 135 mins; type: functional; procedure, shortened: as §4
[30] = tested on: Rattus norvegicus; assay: Anticonvulsant activity in hippocampal kindling Sprague-Dawley rat model assessed as after discharge time at 100 mg/kg, ip administered as single dose measured after 15 mins; type: functional; procedure, shortened: as §4
[31] = tested on: Rattus norvegicus; assay: Anticonvulsant activity in hippocampal kindling Sprague-Dawley rat model assessed as after discharge time at 100 mg/kg, ip administered as single dose measured after 75 mins; type: functional; procedure, shortened: as §4

Q: With `CCC(O)CNC(=O)COc1c(C)cccc1C` (stereo unspecified) as the compound, how does the Activity [1] read?
A: Active

Q: And the Activity [2]?
A: Active

Q: Which results are given for `Cc1cccc(C)c1OCC(=O)N[C@H](C)CO`?
A: Activity [3]: Active; Activity [4]: Non-Toxic; Time [5]: 72 s; Activity [6]: Non-Toxic; selectivity ratio [7]: 1.43; Activity [8]: Toxic; Activity [9]: Non-Toxic; Time [10]: 77 s; TD50 [11]: 140 mg/kg; Activity [12]: Non-Toxic; Time [13]: 0.5 h; Time [14]: 86 s; Activity [15]: Toxic; Activity [16]: Active; Activity [17]: Non-Toxic; Activity [18]: inactive; ED50 [19]: 12 mg/kg; Activity [20]: inactive; Time [21]: 76 s; Activity [22]: Non-Toxic; Time [23]: 75 s; Activity [24]: Toxic; Time [25]: 73 s; Activity [26]: Non-Toxic; Activity [27]: Non-Toxic; TD50 [28]: > 500 mg/kg; Time [29]: 72 s; Time [30]: 48 s; Time [31]: 80 s
